Calls of active or inactive are those of the source. No cut-off for these calls is given here.
Assays:
[1] = Binding affinity to synthetic c-MYC G-quadruplex DNA assessed as increase in thermal stability at 1:1 to 2:1 ligand:DNA ratio in presence of 20 mM KCl buffer by circular dichroism spectroscopic analysis
Method in brief: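 CD melting in 5 mM potassium phosphate, 20 mM KCl, 10 µM folded G4, heated 20-100 °C at 1 °C/min; ligand:DNA ratios 1:1, 2:1 and 4:1 compared; Tm from curve fit.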

[2] = Binding affinity to synthetic c-MYC G-quadruplex DNA assessed as change in melting temperature at 4 mol equiv in presence of 20 mM KCl buffer by circular dichroism spectroscopic analysis
[3] = Binding affinity to synthetic telomere 23 G-quadruplex DNA assessed as change in melting temperature at 4 mol equiv in presence of 100 mM KCl buffer by circular dichroism spectroscopic analysis
Method in brief: (§1)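 CD melting, 20-100 °C at 1 °C/min, signal at 264 (parallel), 290 (antiparallel) or 280 nm (duplex). G4 DNA 10 µM or duplex 15 µM, folded by heating at 90 °C 5 min and slow cooling, in 10 mM potassium phosphate (c-kit1, Tel23, Tel26) or lithium phosphate (Tel23-p, ds12) pH 7.0 with 100 mM KCl. Ligand 4 equiv; Tm by curve fit, ΔTm vs DNA alone; duplicate average.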

[4] = Ratio of IC50 for human U2OS cells to stabilization of nuclear G-quadruplex DNA in human U2OS cells
U2OS [5] = assay: Cytotoxicity against human U2OS cells assessed as cell death after 24 hrs by microscopic analysis; type: cell-based
[6] = Cytotoxicity against human HCT116 cells assessed as cell killing after 1 hr by MTT assay; type: functional, cell-based; settings: HCT-116, 1 h
Method in brief: (§2)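 U2OS and HCT116 in DMEM with 10% FBS, 1% L-glutamine, seeded at 40000 cells/ml; 24 h later exposed for 1 h or 24 h, then drug-free medium 1-2 days. MTT 1 h at 37 °C, DMSO solubilisation, absorbance 595 nm. IC50 by linear regression; two independent experiments in triplicate, mean ± SE.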

[7] = Effect on synthetic c-MYC G-quadruplex DNA topology at 4 mol equiv by circular dichroism spectroscopic analysis
Method in brief: (§3)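 CD spectra at 20 °C, 230-360 nm, 3 scans averaged, baseline subtracted; 10 µM G4 or 15 µM duplex in potassium- or lithium-phosphate pH 7.0 buffers with 100 mM KCl (c-kit2, c-myc: 5 mM potassium phosphate, 20 mM KCl); ligand 4 molar equiv added to folded DNA from 6 mM DMSO stock.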

[8] = Binding affinity to 5' and 3'-terminal G-tetrads of synthetic c-KIT2 G12T/G21T double mutant parallel G-quadruplex DNA in presence of 20 mM KCl solution by NMR spectroscopic analysis
Method in brief: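 1H NMR titration at 25 °C, 700 MHz, water-suppressed 1D spectra; DNA 0.2-0.5 mM strand in H2O/D2O 9:1. Myc22 in 25 mM KH2PO4, 70 mM KCl, 0.2 mM EDTA, pH 7.0; c-kit2 T12/T21 in 5 mM KH2PO4, 20 mM KCl, 0.2 mM EDTA, pH 6.8. Ligand in DMSO-d6 added stepwise into the tube; imino proton shifts followed.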

[9] = Binding affinity to synthetic c-KIT2 G-quadruplex DNA assessed as change in melting temperature at 4 mol equiv in presence of 20 mM KCl buffer by circular dichroism spectroscopic analysis
Method in brief: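 CD melting as for other targets (20-100 °C, 1 °C/min, 10 µM folded G4, ligand 4 equiv), but in 5 mM potassium phosphate with 20 mM KCl; c-kit2 read at 264 nm as parallel G4. ΔTm from fitted Tm, duplicate average.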

U2OS [10] = assay: Stabilization of nuclear G-quadruplex DNA in human U2OS cells at 0.2 to 1 uM after 24 hrs by DAPI staining based immunofluorescence assay; type: cell-based
Method in brief: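 U2OS seeded at 100000 cells/ml, treated 24 h after seeding for 24 h; fixed methanol:acetic acid 3:1, 0.1% Triton X-100, 2% milk block. Stained with in-house His-purified BG4, anti-FLAG, Alexa 488 anti-rabbit; nuclei DAPI. Per-cell signal as corrected total cell fluorescence; Student's t test.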

[11] = Effect on synthetic telomere 26 G-quadruplex DNA topology at 4 mol equiv by circular dichroism spectroscopic analysis; method in brief: as §3
[12] = Binding affinity to 5'-FAM/3'-TAMRA labeled c-KIT2 G-quadruplex DNA (unknown origin) assessed as change in melting temperature at 4:1 ligand:DNA ratio in presence of 20 mM KCl buffer by FRET assay
Method in brief: (§4)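 FRET melting of FAM/TAMRA-labelled G4 oligos (400 nM, annealed 85 °C 10 min) with ligand at 4 equiv, same buffers as CD (20 mM KCl for c-kit2 and c-myc; 100 mM KCl for telomeric parallel form, annealed at high concentration). Excitation 450-495 nm, emission 515-545 nm, read every 0.5 °C over 30-100 °C; ΔTm by curve fit; duplicate runs averaged.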

[13] = Cytotoxicity against human HCT116 cells assessed as cell killing after 24 hrs by MTT assay; type: functional, cell-based; settings: HCT-116, 24 h; method in brief: as §2
U2OS [14] = assay: Cytotoxicity against human U2OS cells assessed as cell killing after 24 hrs by MTT assay; type: functional, cell-based; method in brief: as §2
[15] = Induction of G-quadruplex formation in synthetic unfolded telomere 23 DNA assessed as increase in molar ellipticity after 10 mins in absence of metal cation by circular dichroism titration method
Method in brief: (§5)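 CD titration without metal ions: unfolded oligonucleotide 12-15 µM in 50 mM Tris; ligand added in 0.5 equiv steps, spectrum recorded 10 min after each addition at 20 °C, 230-360 nm, 3 scans averaged.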

[16] = Binding affinity to synthetic c-KIT1 G-quadruplex DNA assessed as change in melting temperature at 4 mol equiv in presence of 100 mM KCl buffer by circular dichroism spectroscopic analysis; method in brief: as §1
[17] = Effect on synthetic c-KIT1 G-quadruplex DNA topology at 4 mol equiv by circular dichroism spectroscopic analysis; method in brief: as §3
[18] = Effect on synthetic telomere 23 parallel G-quadruplex DNA topology at 4 mol equiv by circular dichroism spectroscopic analysis; method in brief: as §3
[19] = Binding affinity to 5'-FAM/3'-TAMRA labeled c-MYC G-quadruplex DNA (unknown origin) assessed as change in melting temperature at 4:1 ligand:DNA ratio in presence of 20 mM KCl buffer by FRET assay; method in brief: as §4
[20] = Binding affinity to synthetic telomere 26 G-quadruplex DNA assessed as change in melting temperature at 4 mol equiv in presence of 100 mM KCl buffer by circular dichroism spectroscopic analysis; method in brief: as §1
[21] = Induction of parallel G-quadruplex formation in synthetic unfolded c-KIT1 DNA assessed as increase in molar ellipticity after 10 mins by in absence of metal cation circular dichroism titration method; method in brief: as §5
[22] = Effect on preformed synthetic c-MYC parallel G-quadruplex DNA topology in tris buffer after 10 mins by circular dichroism titration method
U2OS [23] = assay: Cytotoxicity against human U2OS cells assessed as cell death after 24 hrs by FACS analysis; type: cell-based

For `Br.O=Cc1c(-c2ccccc2)nc2n1ccc1nc(-c3ccccc3)c(/C=N/NC3=NCCN3)n12`, the Activity [1] was “Active”, the ΔTm [2] was greater than 20 °C and the ΔTm [3] was -2.4 °C. The Ratio [4] was 4, the Activity (U2OS [5]) was “Non-toxic” and the IC50 [6] was 4180 nM. For the same molecule, the Activity [7] was “inactive”, the Activity [8] was “Active” and the ΔTm [9] was 9.5 °C. For the same molecule, the Activity (U2OS [10]) was “Active”, the Activity [11] was “inactive” and the ΔTm [12] was 15 °C. The IC50 [13] was 407 nM, the IC50 (U2OS [14]) was 845 nM and the Activity [15] was “inactive”. The ΔTm [16] was 2.7 °C, the Activity [17] was “inactive” and the Activity [18] was “inactive”. The ΔTm [19] was greater than 20 °C, the ΔTm [20] was -3 °C and the Activity [21] was “inactive”. For the same molecule, the Activity [22] was “inactive” and the Activity (U2OS [23]) was “Non-toxic”.

From ChEMBL document CHEMBL3826876, “Toward the Development of Specific G-Quadruplex Binders: Synthesis, Biophysical, and Biological Studies of New Hydrazone Derivatives” (J Med Chem, 2016)
